Source: ChEMBL document CHEMBL1127409 (J Med Chem, 1994)

Tests used:
Glutamate NMDA receptor [1] = assay: Affinity for the glycine binding site of NMDA receptor by inhibition of [3H]5,7-dichlorokynurenic acid ([3H]DCKA) binding to rat brain synaptic membrane
[2] = The compound was tested for its affinity for the glutamic acid binding site of the non-NMDA receptor by using [3H]-kainic acid as radioligand; set-up: species or system Rattus norvegicus
How it was run: (§1)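 Selectivity radioligand binding, run like the [3H]DCKA assay on rat brain synaptic membranes. [3H]CGP-39653 labels the NMDA glutamic acid site; [3H]AMPA and [3H]kainic acid label non-NMDA receptors.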

Glutamate NMDA receptor [3] = assay: The compound was tested for its functional antagonism of the NMDA receptor by using [3H]-MK-801 as radioligand
[4] = The compound was tested for its affinity for the glutamic acid binding site of the non-NMDA receptor by using [3H]AMPA as radioligand; set-up: species or system Rattus norvegicus; how it was run: as §1
Glutamate NMDA receptor [5] = assay: The compound was tested for its affinity for the glutamic acid binding site of the NMDA receptor by using [3H]CGP-39653 as radioligand; assay type: protein-complex assay; how it was run: as §1
[6] = tested on: Glutamate NMDA receptor (Mus musculus); assay: In vivo inhibition of NMDA-induced seizures

Row | SMILES | Ki (Glutamate NMDA receptor [1]) [nM] | further results
1 | O=C(O)C[C@H]1CCc2cc(Br)cc3[nH]c(=O)c(=O)n1c23 | 9.6 | –
2 | O=C(NCC1CCc2cc(Br)cc3[nH]c(=O)c(=O)n1c23)Nc1ccccc1 (stereo not drawn) | 480 | –
3 | O=C(Nc1ccccc1)N[C@H]1C[C@H](C(=O)O)Nc2cc(Cl)cc(Cl)c21 | 2 | –
4 | O=C(CC1CCc2cc(Br)cc3[nH]c(=O)c(=O)n1c23)Nc1ccccc1 (stereo not drawn) | 2.6 | IC50 [2]: > 25000 nM; IC50 (Glutamate NMDA receptor [3]): 1700 nM; IC50 [4]: 4600 nM; IC50 (Glutamate NMDA receptor [5]): > 25000 nM
5 | O=C(O)C1CCc2cc(Br)cc3[nH]c(=O)c(=O)n1c23 (stereo not drawn) | 30 | –
6 | O=C(O)C1Cc2cc(Br)cc3[nH]c(=O)c(=O)n1c23 (stereo not drawn) | 83 | –
7 | O=C(NCC1CCc2cc(Br)cc3[nH]c(=O)c(=O)n1c23)c1ccccc1 (stereo not drawn) | 190 | –
8 | O=c1[nH]c2cc(Br)cc3c2n(c1=O)CCC3 | 710 | –
9 | Oc1nc2cc(Cl)c(Cl)cc2nc1O [2,3-DIHYDROXY-6,7-DICHLOROQUINOXALINE] | 160 | –
10 | O=C(O)CCC1CCc2cc(Br)cc3[nH]c(=O)c(=O)n1c23 (stereo not drawn) | 38 | –
11 | O=C(CCC1CCc2cc(Br)cc3[nH]c(=O)c(=O)n1c23)Nc1ccccc1 (stereo not drawn) | 320 | –
12 | O=C(O)C[C@@H]1CCc2cc(Br)cc3[nH]c(=O)c(=O)n1c23 | 2.3 | ED50 [6]: 26 mg/kg
13 | O=C(NCC1Cc2cc(Br)cc3[nH]c(=O)c(=O)n1c23)c1ccccc1 (stereo not drawn) | > 2000 | –
14 | O=C(CC1Cc2cc(Br)cc3[nH]c(=O)c(=O)n1c23)Nc1ccccc1 (stereo not drawn) | 170 | –
15 | O=C(NCC1Cc2cc(Br)cc3[nH]c(=O)c(=O)n1c23)Nc1ccccc1 (stereo not drawn) | 430 | –
16 | O=c1[nH]c2cc(Br)cc3c2n(c1=O)CC3 | > 3000 | –
17 | O=C(Nc1ccccc1)C1Cc2cc(Br)cc3[nH]c(=O)c(=O)n1c23 (stereo not drawn) | 930 | –
18 | O=C(C[C@@H]1CCc2cc(Br)cc3[nH]c(=O)c(=O)n1c23)Nc1ccccc1 | 0.96 | –
19 | O=C(O)CC1Cc2cc(Br)cc3[nH]c(=O)c(=O)n1c23 (stereo not drawn) | 7.3 | –
20 | O=C(C[C@H]1CCc2cc(Br)cc3[nH]c(=O)c(=O)n1c23)Nc1ccccc1 | 82 | –
21 | O=C(Nc1ccccc1)C1CCc2cc(Br)cc3[nH]c(=O)c(=O)n1c23 (stereo not drawn) | 2100 | –
22 | O=C(O)c1cc(O)c2c(Cl)cc(Cl)cc2n1 | 40 | –
23 | O=C(O)CC1CCc2cc(Br)cc3[nH]c(=O)c(=O)n1c23 (stereo not drawn) | 9.9 | IC50 [2]: > 30000 nM; IC50 (Glutamate NMDA receptor [3]): 4100 nM; IC50 [4]: 4600 nM; IC50 (Glutamate NMDA receptor [5]): > 30000 nM; ED50 [6]: 64 mg/kg
